Rows were chosen to be rich in hits. Some 2.1% of all compounds tested hit in one or more screens of this group.
SDO1 yeast rescue: growth rescue of sdo1-depleted yeast, primary screen, S. cerevisiae, bone marrow failure model; S. cerevisiae sdo1-depleted JHY4D growth rescue, OD600 30 h; hits give high values; pdr5 snq2 efflux-pump mutant strain; z-score at 10 µM; hit rate 0.21% among 140,000;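 active means z-score above 3 at both the 24 hr and the 30 hr optical density reads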;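 further: z-score against mean and SD of all compound wells on the same plate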
Yeast growth inh: growth inhibitors of yeast BB579 in restrictive medium, primary screen, yeast lifespan-shortening project, S. cerevisiae; OD615, 48 h; inhibition, % at 10 µM; hit rate 0.51% among 140,000;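 active means inhibition above a set limit, 3 SD over the mean compound inhibition, cut at about 44% in these data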
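Material: Saccharomyces cerevisiae DeaD strain BB579, replicative lifespan model yeast; buffer or medium: CSMM-D restrictive synthetic medium containing dextrose (glucose); compound: 10 µM single dose, DMSO 0.25%; timing: 48 h compound exposure at 30 °C after 4 h preincubation; signal: turbidity as optical density at 615 nm; benchmarks: positive control amphotericin B 10 µg/mL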
Yeast lifespan up: compounds extending yeast replicative lifespan, primary screen, S. cerevisiae, OD615. S. cerevisiae growth with nicotinamide; deaD strain in restrictive glucose medium. inhibition of the nicotinamide effect, % at 10 µM. hit rate 0.68% among 130,000. AID 775, 2007;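 active means inhibition above a set limit, placed 3 SD over the median of all compounds, cut at about 26% in these data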;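 further: 0% = nicotinamide-treated wells and 100% = cells grown without nicotinamide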
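System: Modified budding yeast, DeaD strain | Buffer or medium: Restrictive glucose medium | Also added: 1.5 mM nicotinamide | Doses: 10 µM single point, 0.25% DMSO | Schedule: 48 h compound exposure at 30 °C, humidified | Detection: Absorbance at 615 nm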
MRP1 act: H69AR viability gain despite doxorubicin, primary screen, MRP-1 activator project, H69AR cells, CellTiter-Glo; viability rescue; viability increase, % at 10 µM; hit rate 0.61% among 140,000; AID 799, 2007;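 active means viability gain under doxorubicin at or above a set limit, the compound median plus 3 SD, cut at about 4.7% in these data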;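 further: MRP-1 overexpressing cells given doxorubicin 25 µM after compound pretreatment; 18-22 h compound pretreatment then 72 h with doxorubicin before readout; 0% = doxorubicin-only wells and 100% = vehicle-treated cells without doxorubicin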
MRP reversal: reversal of MRP1-mediated doxorubicin resistance, primary screen, H69AR cells, doxorubicin co-treatment. H69AR cells + 2 uM doxorubicin, CellTiter-Glo, 72 h. differential viability (reversal), % at 10 µM. hit rate 0.04% among 85,000;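 active means viability drop by adding the cancer drug above about 55%, with treated viability meeting a 40% cutoff, limit read from the data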;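 further: viability without doxorubicin minus viability with 2 µM doxorubicin for each compound; larger differential means the compound sensitizes cells more to doxorubicin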
Phagocytosis inh: inhibitors of macrophage phagocytosis, primary screen, imaging, J774A.1 cells, IgG beads; inhibition, % at 5 µM; AID 1029, 2008; hit rate 0.07% among 110,000; J774A.1 macrophage IgG-bead phagocytosis;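 active means inhibition above the mean of the plate negative controls plus 5 SD, cut at about 13% in these data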;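 further: phagocytic index as fraction of beads internalized from green versus red external bead signal; plate controls were DMSO negative control for no effect and cytochalasin-D positive control for full effect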
An asterisk follows results filed as active; x = no result shown; [ ] = remark or other dose.

SMILES	SDO1 yeast rescue	Yeast growth inh	Yeast lifespan up	MRP1 act	MRP reversal	Phagocytosis inh
O=C(O)CSc1cccc[n+]1[O-]	0.1	90*	-3	-1	x	0
COc1cccc(C(=O)N2CCN(Cc3ccccn3)CC2)c1OC	1.4	-37	-3	-2	x	-3
COc1ccccc1NC(=O)CSc1nnc(-c2ccncc2)o1	0.67	-42	-13	1	-6	-2
C=Cn1c(N2CCOCC2)nc2c1c(=O)[nH]c(=O)n2C	0.7	-7	2	-1	x	x
NC1C2CN(c3nc4c(cc3F)c(=O)c(C(=O)O)cn4-c3ccc(F)cc3F)CC12 (configuration not stated)	-0.39	-1	-17	6.6*	x	-1
COC(=O)c1c(NC(=O)c2nc3ccccc3s2)sc2c1CCN(C(C)=O)C2	-0.39	-30	-1	-5	-10	-1
Clc1ccc(CSc2ncn[nH]2)cc1	-0.42	0	-15	5.9*	-2	-1
Cc1nc(-c2ccc(O)c(O)c2)cs1	1.8	-17	-10	0	-8	1
Cc1ccc(NC(=O)c2cccs2)cc1S(=O)(=O)Nc1cccc(Cl)c1	-1.8	-6	2	2	x	-10
COc1ccccc1-c1cc(SC)c(C#N)c(=O)o1	0.81	-26	26*	-1	x	-2
N#Cc1cccc(N=Cc2c(O)ccc3ccccc23)c1	0.35	-9	40*	-2	x	3
CNC(=S)NC1CC2CCCC(C1)N2Cc1ccco1 (configuration not stated)	1	-37	68*	-1	x	1
CC(C)(C)C(=O)/C=C(\N)c1ccccn1	0.07	6	-11	1	1	2
COc1ccccc1C(=O)Oc1cc(N)n(S(=O)(=O)c2ccc(C)cc2)n1	0.82	-6	45*	-1	x	2
CCN(CC)S(=O)(=O)c1ccc(-c2nnc(SCC(=O)Nc3ccc(OC)cc3)o2)cc1	-1.9	10	x	0	8	x
O=C(CN1C(=O)S/C(=C\c2ccc(Cl)cc2)C1=O)NNC(=O)c1ccccc1O	-0.54	-42	1	7.7*	x	x
S=c1nc(-c2ccccc2Cl)n(Cc2cccnc2)c2c1CCCC2	1.5	-38	1	-2	x	-3
O=c1cc(CNc2ccc(Br)cc2)nc2sccn12	-0.27	9	-4	8.7*	x	10
CCCS(=O)(=O)N1CCN(C(=O)c2ccc(-c3ccccc3)cc2)CC1	-0.49	-2	-24	0	5	x
CCOC(=O)c1sc(-c2ccc(F)cc2)cc1NC(=O)Nc1ccccc1OC	-0.29	-47	0	9.0*	x	-5
CCOC(=O)C1(N(CC)CC)Sc2cc(C)ccc2NC1=O (configuration not stated)	-0.25	-29	-2	-4	-25	x
O=C(COc1ccc(Cl)cc1)NC1=NN(c2ccccc2)C(=O)C1	0.37	62*	0	3	x	-1
C/C(=N\OC(=O)c1cccc(C(F)(F)F)c1)c1sc(-c2ccccc2)nc1C	-0.13	-27	4	3	x	0
Cc1nn2c(-c3ccco3)nnc2c2ccccc12	-2	88*	-12	-3	-28	0
COc1ccc2c(C)nc(Nc3nc(C)c(C)c(=O)[nH]3)nc2c1	-0.99	59*	-7	-5	-12	0
SMILES	SDO1 yeast rescue	Yeast growth inh	Yeast lifespan up	MRP1 act	MRP reversal	Phagocytosis inh
C=CCn1cnc2c(c1=O)c1nc3ccccc3nc1n2/N=C/c1cc(OC)c(OC)c(OC)c1	-0.59	58*	-24	-5	-12	0
COc1ccc(CSC2=NCCN2)cc1Cl	-0.64	-57	-4	9.7*	5	-1
C=C(C(=O)c1ccccc1)C(C)CC(=O)c1ccccc1 (configuration not stated)	-1	-17	34*	-5	x	-9
CCOC(=O)c1cc([N+](=O)[O-])c([N+](=O)[O-])cc1NC(C)=O	-1	99*	-12	-5	x	1
CC(C)(C)c1cc(Br)ccc1OCC(=O)Nc1ncn[nH]1	-2	-3	-2	6.2*	8	-1
CCn1cc(C(=O)NC2CCCCC2)c(=O)c2ccc(C)nc21	-1.3	-9	-2	0	1	x
COc1ccc([C@H]2[C@H](C(=O)C(C)(C)C)N3N=Cc4ccccc4C3[C@]23N=C(c2ccccc2)OC3=O)cc1 (some centres not stated)	-1.8	-36	-7	-1	0	-1
CC1=C(C(=O)Nc2ccccc2)C(c2ccco2)NC(=O)N1 (configuration not stated)	0.49	-40	x	0	1	x
COc1ccc(C2c3c(oc4ccccc4c3=O)C(=O)N2c2ccc(C)cn2)cc1OC (configuration not stated)	-0.52	-11	-5	-2	-12	0
O=c1[nH]c(N/N=C/c2ccccc2Br)nnc1-c1ccccc1	-0.88	-55	6	4.8*	x	-4
COc1cccc(Nc2ncc(C(=O)O)c3ccccc23)c1	0.76	-43	-8	5.1*	0	x
COc1cccc(/C=C2\SC(=O)N(CCC(=O)NNC(=O)c3ccccc3Cl)C2=O)c1	-1.2	-33	0	0	x	x
C(=C\c1nc(N2CCCCCC2)c2ccccc2n1)/c1ccccc1	-2.5	74*	-7	-6	x	0
Cc1csc(C(C#N)C(=O)c2cc3ccccc3o2)n1 (configuration not stated)	-0.2	-16	17	6.1*	-15	x
CCCCOc1ccc(-c2csc(N)n2)cc1[N+](=O)[O-]	-1.4	-9	-5	0	x	-12
CC(C)N=c1scc(-c2ccco2)n1/N=C/c1ccc(O)c(O)c1	-1.5	92*	-30	-7	-17	x
CC(C)Cn1c(=O)c(C(=O)Nc2ccccc2S(N)(=O)=O)c(O)c2ccccc21	-2.4	-29	3	-2	x	-1
Cc1ccc(/C=C2\SC(=S)N(c3c(C)n(C)n(-c4ccccc4)c3=O)C2=O)cc1	-0.32	-54	-1	7.6*	x	x
Cc1nn(Cc2c(F)c(F)c(F)c(F)c2F)c(C)c1NC(=O)c1ccc(COc2ccccc2Cl)o1	-1.6	-29	-15	2	x	x
Oc1c(C(c2cccs2)N2CCN(c3ccccc3)CC2)sc2ncnn12 (configuration not stated)	-0.14	11	-9	14*	-2	x
Cc1nnc2sc(-c3ccncc3)nn12	-1.2	-23	-6	17*	25	0
C/C(=N\NC(=O)c1cccc(Cl)c1)C1C(=O)c2ccccc2C1=O	2.1	-40	43*	3	x	-6

From PubChem BioAssay
